pEC50, pIC50: −log10 of the molar value. Active and inactive are the calls of the source. The calls are words filed in the database; no cut-off is given here.
Legend:
HT-29 [1] = test: Cytotoxicity against human HT-29 cells after 3 days by sulforhodamine B assay; format: functional; conditions: HT-29, 72 h, read-out: ED50 (the source's name)
How it was run: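 Trypsinized HT-29 cells seeded in 96-well plates and exposed to serial DMSO dilutions, with a DMSO negative control and a paclitaxel positive control. Incubated 3 days at 37 °C, 5% CO2, then fixed, stained with sulforhodamine B, lysed in tris base and read at 515 nm. ED50 from nonlinear regression. Run in triplicate, two independent experiments.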

Transcription factor p65 = Transcription factor p65 (Homo sapiens, UniProt Q04206); test: Inhibition of NFkappa p65 in nuclear extract of human HeLa cells assessed as blockade of NFkappa p65 binding to biotinylated-consesus sequence by ELISA; format: cell-free
Transcription factor p65, sequence (Q04206 whole entry): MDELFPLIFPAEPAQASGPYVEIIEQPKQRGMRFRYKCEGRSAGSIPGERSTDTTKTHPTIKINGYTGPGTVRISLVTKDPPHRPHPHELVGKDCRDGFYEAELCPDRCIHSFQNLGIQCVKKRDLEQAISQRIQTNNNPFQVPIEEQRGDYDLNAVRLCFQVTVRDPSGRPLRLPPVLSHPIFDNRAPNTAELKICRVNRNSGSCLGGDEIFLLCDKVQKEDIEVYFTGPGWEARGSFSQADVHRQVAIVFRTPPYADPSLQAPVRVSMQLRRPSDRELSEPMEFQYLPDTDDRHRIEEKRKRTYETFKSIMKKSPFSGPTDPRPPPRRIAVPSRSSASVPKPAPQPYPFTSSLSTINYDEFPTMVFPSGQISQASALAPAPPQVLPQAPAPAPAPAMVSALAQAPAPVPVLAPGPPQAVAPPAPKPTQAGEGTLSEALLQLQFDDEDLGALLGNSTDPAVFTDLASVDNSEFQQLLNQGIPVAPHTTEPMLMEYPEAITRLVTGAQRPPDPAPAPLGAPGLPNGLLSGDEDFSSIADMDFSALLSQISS

HT-29 [2] = test: Effect on mitochondrial membrane potential in human HT-29 cells after 2 hrs using JC-1 staining by fluorescence assay; format: functional, cell-based; conditions: HT-29, 2 h
HT-29 [3] = test: Antitumor activity against human HT-29 cells at 20 mg/kg, ip by in-vivo hallow fiber model; format: functional, organism-based; parameters: dose 20 mg/kg
MCF7 = test: Antitumor activity against human MCF7 cells at 20 mg/kg, ip by in-vivo hallow fiber model; format: functional, organism-based; parameters: dose 20 mg/kg
MDA-MB-435 = test: Antitumor activity against human MDA-MB-435 cells at 20 mg/kg, ip by in-vivo hallow fiber model; format: functional, organism-based; parameters: dose 20 mg/kg

pIC50 (Transcription factor p65) | pIC50 (HT-29 [2]) | Structure (SMILES) | pEC50 (HT-29 [1]) | inhibition (HT-29 [3]) | inhibition (MCF7) | inhibition (MDA-MB-435)
5.54 |  | CC(C)=CCc1c(O)c(CC=C(C)C)c2oc3ccc(O)cc3c(=O)c2c1O | < 5.00 |  |  | 
< 5.00 |  | COc1c(O)cc2oc3cc(OC(C)=O)c(CC=C(C)C)c(O)c3c(=O)c2c1CC=C(C)C | 5.06 |  |  | 
< 5.00 | < 5.00 | COc1c(OC(=O)c2ccccc2)cc2oc3cc(O)c(CC=C(C)C)c(O)c3c(=O)c2c1CC=C(C)C | 5.72 |  |  | 
< 5.00 |  | COc1c(OC(C)=O)cc2oc3cc(OC(C)=O)c(CC=C(C)C)c(OC(C)=O)c3c(=O)c2c1CC=C(C)C | 5.22 |  |  | 
< 5.00 | 6.05 | COc1cc2oc3cc(OC)c(OC)c(CC=C(C)C)c3c(=O)c2c(O)c1CC=C(C)C | < 5.00 |  |  | 
< 5.00 | 5.74 | COc1c(OC(C)=O)cc2oc3cc(OC(C)=O)c(CC=C(C)C)c(O)c3c(=O)c2c1CC=C(C)C | 6.00 | inactive | inactive | inactive
 |  | CC(=O)O[C@H]1C(=O)[C@@]2(C)[C@H]([C@H](OC(=O)c3ccccc3)[C@]3(O)C[C@H](OC(=O)[C@H](O)[C@@H](NC(=O)c4ccccc4)c4ccccc4)C(C)=C1C3(C)C)[C@]1(OC(C)=O)CO[C@@H]1C[C@@H]2O [PACLITAXEL] | 10.00 |  |  | 
< 5.00 | < 5.00 | COc1ccc2oc3c(C/C=C(\C)CCC=C(C)C)c(O)c(CC=C(C)C)c(O)c3c(=O)c2c1 |  |  |  | 
< 5.00 | 5.85 | COc1cc2oc3c(C)c(OC)c(CC=C(C)C)c(O)c3c(=O)c2c(CC=C(C)C)c1OC | < 5.00 |  |  | 
< 5.00 |  | COc1ccc2oc3c(C/C=C(\C)CCC=C(C)C)c(OC)c(CC=C(C)C)c(O)c3c(=O)c2c1 | < 5.00 |  |  | 
< 5.00 | < 5.00 | CC(C)=CCC/C(C)=C/Cc1c(O)c(CC=C(C)C)c(O)c2c(=O)c3cc(O)ccc3oc12 [COCHINCHINONE A] | < 5.00 |  |  | 
< 5.00 |  | CC(=O)Oc1ccc2oc3c(C/C=C(\C)CCC=C(C)C)c(OC(C)=O)c(CC=C(C)C)c(O)c3c(=O)c2c1 | < 5.00 |  |  | 
 |  | CC(C)=CCC/C(C)=C/Cc1c(O)c2c(c3c(=O)c4cc(O)ccc4oc13)OC(C)(C)[C@@H](O)C2 [COCHINENSOXANTHONE] | < 5.00 |  |  | 
< 5.00 | < 5.00 | CC(C)=CCC/C(C)=C/Cc1c(O)c(CC=C(C)C)c(O)c2c(=O)c3cc(OC(=O)c4ccccc4)ccc3oc12 |  |  |  | 

Structure (SMILES) | pIC50 (Transcription factor p65) | pIC50 (HT-29 [2]) | pEC50 (HT-29 [1]) | inhibition (HT-29 [3]) | inhibition (MCF7) | inhibition (MDA-MB-435)
COc1c(O)cc2oc3cc4c(c(O)c3c(=O)c2c1CCC(C)(C)OC=O)CCC(C)(C)O4 |  | < 5.00 | 5.36 |  |  | 
COc1c(O)cc2oc3cc4c(c(O)c3c(=O)c2c1CCC(C)(C)O)CCC(C)(C)O4 |  | < 5.00 | 5.36 |  |  | 
COc1c(O)cc2oc3cc(O)c4c(c3c(=O)c2c1CCC(C)(C)O)OC(C)(C)CC4 |  | < 5.00 | < 5.00 |  |  | 
COc1c(O)cc2oc3cc(O)c(CC=C(C)C)c(O)c3c(=O)c2c1CC=C(C)C [MANGOSTIN] | < 5.00 | 6.70 | 5.39 |  |  | 
CC(C)=CC[C@]12OC(C)(C)[C@H]3C[C@H](C=C4C(=O)c5c(O)cc(O)cc5O[C@@]431)C2=O [COCHINCHINOXANTHONE] | < 5.00 | 5.48 | 5.24 |  |  | 
CC(C)=CCc1c(O)cc2oc3cc(O)c(O)c(CC=C(C)C)c3c(=O)c2c1O |  | < 5.00 | 5.40 |  |  | 
